Assay results published in ChEMBL document CHEMBL3414544, “PAINS in the assay: chemical mechanisms of assay interference and promiscuous enzymatic inhibition observed during a sulfhydryl-scavenging HTS” (J Med Chem, 2015).
Active and inactive are the calls of the source.

Experiments:
[1] = target: T1, Histone acetyltransferase RTT109 (Saccharomyces cerevisiae (strain ATCC 204508 / S288c) (Baker's yeast), UniProt Q07794); test: Inhibition of Vps75-stimulated recombinant Saccharomyces cerevisiae histone acetyltransferase Rtt109 using Asf1-dH3-H4 as substrate assessed as coenzyme A production after 45 mins by CPM based HTS assay
T1 sequence (Q07794 whole entry): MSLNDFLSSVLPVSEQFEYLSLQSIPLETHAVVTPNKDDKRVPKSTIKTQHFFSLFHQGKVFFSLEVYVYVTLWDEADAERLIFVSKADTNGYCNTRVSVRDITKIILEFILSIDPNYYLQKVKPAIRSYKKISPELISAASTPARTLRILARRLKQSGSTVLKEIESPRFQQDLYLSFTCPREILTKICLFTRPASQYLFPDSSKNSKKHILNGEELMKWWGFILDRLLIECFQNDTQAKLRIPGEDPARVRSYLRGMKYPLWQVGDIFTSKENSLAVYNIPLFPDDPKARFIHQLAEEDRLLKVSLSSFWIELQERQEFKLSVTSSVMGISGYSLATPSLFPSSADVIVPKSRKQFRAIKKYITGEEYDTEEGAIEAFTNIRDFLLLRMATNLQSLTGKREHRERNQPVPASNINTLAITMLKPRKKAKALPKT
Outline: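 Recombinant Rtt109–Vps75 at 50 nM, with Asf1–dH3–H4 as substrate and acetyl-CoA as acetyl donor. Buffer contained freshly prepared 0.01% Triton X-100. The CoA product was detected by fluorescence of its CPM adduct. Plates had Z′ ≥0.5. IC50 came from a four-parameter variable-slope fit.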

[2] = target: T2, Histone acetyltransferase RTT109 (Saccharomyces cerevisiae (strain ATCC 204508 / S288c) (Baker's yeast)) (UniProt Q07794); test: Inhibition of Vps75-stimulated recombinant Saccharomyces cerevisiae histone acetyltransferase Rtt109 assessed as H3K56 acetylated product at […] after 45 mins by Slot bolt inhibiton assay
T2 sequence (whole entry): T1 sequence (Q07794 whole entry)

[3] = target: T2, Histone acetyltransferase RTT109 (Saccharomyces cerevisiae (strain ATCC 204508 / S288c) (Baker's yeast)); test: Inhibition of Vps75-stimulated recombinant Saccharomyces cerevisiae histone acetyltransferase Rtt109 assessed as H3K27 acetylated product at […] after 45 mins by Slot bolt inhibiton assay
[4] = Fluorescence quenching assessed as fluorescence signal reduction at 10 uM after 10 mins; assay type: physicochemical
Outline: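 CPM (20 μM final) and CoA (5 μM final) reacted to completion in assay buffer (stable plateau, usually ~5 min); adduct solution added to wells preplated with compound; shaken 5 min, equilibrated 5 min at room temperature; fluorescence intensity read as percent signal reduction versus DMSO controls. Flagged as quencher at >20% signal reduction at 10 μM final compound.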

[5] = Fluorescence quenching in HTS buffer assessed as fluorescence signal reduction at 10 uM after 10 mins; assay type: physicochemical
[6] = Fluorescence quenching in HTS buffer with […] CoA assessed as fluorescence signal reduction at 10 uM after 10 mins; assay type: physicochemical
[7] = Fluorescence quenching in HTS buffer with 20 uM 7-diethylamino-3-(4'-maleimidyl-phenyl)-4-methylcoumarin assessed as fluorescence signal reduction at 10 uM after 10 mins; assay type: physicochemical

| SMILES | IC50 ([1]; read-out: IC50) | Activity [2] | Activity [3] | Activity [4] | Activity [5] | Activity [6] | Activity [7] | IC50 [1] |
| --- | --- | --- | --- | --- | --- | --- | --- | --- |
| O=S(=O)(Nc1cc(Sc2nc3ccccc3s2)c(O)c2ccccc12)c1ccccc1 | 9.9 µM | Active | Active | Not Active | Not Active | Not Active | Not Active | – |
| O=[N+]([O-])c1cccc(S(=O)(=O)Nc2cc(SCc3ccccc3)c(O)c3ccccc23)c1 | 2 µM | Active | Active | Not Active | Not Active | Not Active | Not Active | – |
| CC(C)c1ccc(S(=O)(=O)Nc2ccc(O)c(Sc3nc[nH]n3)c2)cc1 | 200 µM | inactive | inactive | Not Active | Not Active | Not Active | Not Active | – |
| Cc1ccc(N2C(=O)C=CC2=O)cc1 | 6 µM | Active | Active | Not Active | Not Active | Not Active | Not Active | – |
| O=S(=O)(Nc1cc(Sc2nc[nH]n2)c(O)c2ccccc12)c1ccccc1 | 1.4 µM | Active | Active | Not Active | Not Active | Not Active | Not Active | – |
| Cn1c(CN2CCOCC2)nnc1Sc1ccc([N+](=O)[O-])c2nonc12 | 1.8 µM | Active | Active | Not Active | Not Active | Not Active | Not Active | – |
| Cc1ccc(S(=O)(=O)C[n+]2sc(N(c3ccccc3)c3ccccc3)nc2-c2ccccc2)cc1.[Cl-] | 26 µM | – | – | Not Active | Not Active | Not Active | Not Active | – |
| [O-][Cl+3]([O-])([O-])[O-].c1ccc(-c2nc(N(c3ccccc3)c3ccccc3)s[n+]2-c2ccccc2)cc1 | 3.5 µM | Active | Active | Not Active | Not Active | Not Active | Not Active | – |
| O=C(O)CSc1cc(NS(=O)(=O)c2cccc([N+](=O)[O-])c2)c2ccccc2c1O | – | – | – | Not Active | Not Active | Not Active | Active | Not Active |
| O=C(O)CSc1cc(Cl)c2nonc2c1[N+](=O)[O-] | 17 µM | Active | Active | Not Active | Not Active | Not Active | Not Active | – |
| Cc1ccc(S(=O)(=O)C[n+]2sc(N(c3ccccc3)c3ccccc3)nc2-c2ccccc2)cc1.[Br-] | 42 µM | – | – | Not Active | Not Active | Not Active | Not Active | – |
| O=[N+]([O-])c1ccc2nonc2c1Sc1nc2ccccc2[nH]1 | 3.4 µM | Active | Active | Not Active | Not Active | Not Active | Not Active | – |
| O=S(=O)(Nc1cc(Sc2nc[nH]n2)c(O)c2ccccc12)c1ccc(Cl)cc1 | 1.4 µM | inactive | Active | Not Active | Not Active | Not Active | Not Active | – |
| CN(C)c1nc(-c2ccccc2)[n+](C)s1.[O-][Cl+3]([O-])([O-])[O-] | 5.3 µM | Active | Active | Not Active | Not Active | Not Active | Not Active | – |
| [Cl-].c1ccc(C[n+]2sc(Nc3ccccc3)nc2-c2ccccc2)cc1 | 3.1 µM | – | – | Not Active | Not Active | Not Active | Not Active | – |
| Cc1ccc(Sc2cc(NS(=O)(=O)c3ccc(Cl)cc3)c3ccccc3c2O)cc1 | 2.9 µM | Active | inactive | Not Active | Not Active | Not Active | Not Active | – |
| O=C1C=CC(=O)N1c1cc(Cl)cc(Cl)c1 | 3.1 µM | Active | Active | Not Active | Not Active | Not Active | Not Active | – |
| [Br-].c1ccc(CNc2nc(-c3ccccc3)[n+](-c3ccccc3)s2)cc1 | 2.4 µM | Active | Active | Not Active | Not Active | Not Active | Not Active | – |
| O=C1C=CC(=O)N1c1ccc(Br)cc1 | 3 µM | Active | Active | Not Active | Not Active | Not Active | Not Active | – |
| O=C1CC(Sc2nc[nH]n2)C(=O)N1c1ccccc1 (centres undefined) | 15 µM | Active | Active | Not Active | Not Active | Not Active | Not Active | – |
| [Br-].c1ccc(C[n+]2sc(Nc3ccccc3)nc2-c2ccccc2)cc1 | 3.1 µM | – | – | Not Active | Not Active | Not Active | Not Active | – |
| CC(C)c1ccc(S(=O)(=O)Nc2cc(SCCC(=O)O)c(O)c3ccccc23)cc1 | – | – | – | Not Active | Not Active | Not Active | Active | Not Active |
| Cc1ccc(-c2nc(N(c3ccccc3)c3ccccc3)s[n+]2CS(=O)(=O)c2ccccc2)cc1.[O-][Cl+3]([O-])([O-])[O-] | – | inactive | inactive | Not Active | Not Active | Not Active | Not Active | – |
| O=c1[nH]c(Sc2c([N+](=O)[O-])cc(Br)c3nsnc23)nc2ccccc12 | – | Active | Active | Not Active | Not Active | Not Active | Not Active | – |
| O=S1(=O)C=C(Sc2nn(-c3ccccc3)c(=S)s2)c2ccccc21 | – | Active | Active | Not Active | Not Active | Not Active | Not Active | – |
| O=S(=O)(Nc1cc(Br)c(O)c2ccccc12)c1ccc2ccccc2c1 | – | Active | inactive | Not Active | Not Active | Not Active | Not Active | – |
| CC(C)(C)c1ccc(S(=O)(=O)Nc2cc(SCC(=O)O)c(O)c3ccccc23)cc1 | – | – | – | Not Active | Not Active | Not Active | Active | Not Active |
| Cc1occc1-c1nnc(SC2=CS(=O)(=O)c3ccccc32)o1 | – | Active | Active | Not Active | Not Active | Not Active | Not Active | – |
| O=C1C=CC(=O)N1c1ccc(Cl)cc1 | – | Active | Active | Not Active | Not Active | Not Active | Not Active | – |
| [Br-].c1ccc(Nc2nc(-c3ccccc3)[n+](-c3ccccc3)s2)cc1 | – | Active | Active | Not Active | Not Active | Not Active | Not Active | – |
